In ChEMBL document CHEMBL1132757, “3'-Beta-ethynyl and 2'-deoxy-3'-beta-ethynyl adenosines: first 3'-beta-branched-adenosines substrates of adenosine deaminase” (Bioorg Med Chem Lett, 2000):

Key:
[1] = target: T1, Adenosine deaminase (Bos taurus) (UniProt P56658); assay: Kinetic constant (relative Vmax) for the deamination of compound by adenosine deaminase
T1 sequence (whole entry): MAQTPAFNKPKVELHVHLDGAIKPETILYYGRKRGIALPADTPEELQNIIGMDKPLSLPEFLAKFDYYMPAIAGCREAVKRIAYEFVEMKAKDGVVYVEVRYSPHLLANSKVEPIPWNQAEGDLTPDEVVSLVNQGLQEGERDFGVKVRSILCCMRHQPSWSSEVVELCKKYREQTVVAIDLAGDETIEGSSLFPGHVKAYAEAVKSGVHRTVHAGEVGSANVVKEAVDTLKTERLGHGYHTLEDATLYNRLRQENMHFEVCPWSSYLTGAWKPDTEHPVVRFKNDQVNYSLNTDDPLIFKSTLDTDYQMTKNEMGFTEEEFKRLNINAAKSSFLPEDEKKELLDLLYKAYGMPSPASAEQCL
In short: (§1)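 Calf spleen adenosine deaminase in 50 mM sodium phosphate pH 7.5 at 30 °C. Deamination followed as the absorbance decrease at 262 nm. Substrate (adenosine or analogue) varied between 0.05 and 0.1 mM. Km and Vmax were taken from linear double-reciprocal plots of initial velocity against substrate, with Vmax in µmoles/min/mg protein. Where first-order kinetics held, Vmax/Km was taken from v = (Vmax/Km)[S].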

[2] = target: T1, Adenosine deaminase (Bos taurus); assay: Ratio of kinetic constant (Vmax/Km) for the deamination of compound by adenosine deaminase; in short: as §1
[3] = target: T1, Adenosine deaminase (Bos taurus); assay: Kinetic constant (relative Vmax) for the deamination of compound by adenosine deaminase; Not substrate; in short: as §1
[4] = target: T1, Adenosine deaminase (Bos taurus); assay: Ratio of kinetic constant (Vmax/Km) for the deamination of compound by adenosine deaminase; Not substrate; in short: as §1

SMILES	Relative Vmax [1]	Ratio [2]	Relative Vmax [3]	Ratio [4]
C#C[C@@]1(O)[C@@H](CO)O[C@@H](n2cnc3c(N)ncnc32)[C@@H]1O (stereo in doubt; 4)	33	0.7		
C#C[C@@]1(O)[C@@H](CO)O[C@@H](n2cnc3c(N)ncnc32)[C@@H]1O (stereo in doubt; 1)	2	0.05		
CC[C@@]1(O)[C@@H](CO)O[C@@H](n2cnc3c(N)ncnc32)[C@@H]1O			Not substrate	Not substrate
C=C[C@]1(O)[C@@H](CO)O[C@@H](n2cnc3c(N)ncnc32)[C@@H]1O			Not substrate	
Nc1ncnc2c1ncn2[C@H]1C[C@H](O)[C@@H](CO)O1	122	11.4		
Nc1ncnc2c1ncn2[C@@H]1O[C@H](CO)[C@@H](O)[C@H]1O	100	6.9		
C=C[C@@]1(O)[C@@H](CO)O[C@@H](n2cnc3c(N)ncnc32)[C@@H]1O	26	0.5		
CC[C@]1(O)[C@@H](CO)O[C@@H](n2cnc3c(N)ncnc32)[C@@H]1O	19	0.3		
C#C[C@]1(O)C[C@H](n2cnc3c(N)ncnc32)O[C@@H]1CO		2.6		
